Assay outcomes (PubChem)
TRPC4 agonist: opens the mouse TRPC4 cation channel; HEK293 TRPC4beta/mu-opioid, Fluo4 calcium fluorescence; stronger effect = higher value; B-score at 10 µM; actives 0.49% (n = 310,000); Q9QUQ5; AID 2237;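 active means B-score above 5 SD of library B-scores, and initial fluorescence ratio not above library mean plus 5 SD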;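 further: positive B-score marks a calcium rise read as TRPC4 activation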
Target sequence (Q9QUQ5 whole entry, looked up): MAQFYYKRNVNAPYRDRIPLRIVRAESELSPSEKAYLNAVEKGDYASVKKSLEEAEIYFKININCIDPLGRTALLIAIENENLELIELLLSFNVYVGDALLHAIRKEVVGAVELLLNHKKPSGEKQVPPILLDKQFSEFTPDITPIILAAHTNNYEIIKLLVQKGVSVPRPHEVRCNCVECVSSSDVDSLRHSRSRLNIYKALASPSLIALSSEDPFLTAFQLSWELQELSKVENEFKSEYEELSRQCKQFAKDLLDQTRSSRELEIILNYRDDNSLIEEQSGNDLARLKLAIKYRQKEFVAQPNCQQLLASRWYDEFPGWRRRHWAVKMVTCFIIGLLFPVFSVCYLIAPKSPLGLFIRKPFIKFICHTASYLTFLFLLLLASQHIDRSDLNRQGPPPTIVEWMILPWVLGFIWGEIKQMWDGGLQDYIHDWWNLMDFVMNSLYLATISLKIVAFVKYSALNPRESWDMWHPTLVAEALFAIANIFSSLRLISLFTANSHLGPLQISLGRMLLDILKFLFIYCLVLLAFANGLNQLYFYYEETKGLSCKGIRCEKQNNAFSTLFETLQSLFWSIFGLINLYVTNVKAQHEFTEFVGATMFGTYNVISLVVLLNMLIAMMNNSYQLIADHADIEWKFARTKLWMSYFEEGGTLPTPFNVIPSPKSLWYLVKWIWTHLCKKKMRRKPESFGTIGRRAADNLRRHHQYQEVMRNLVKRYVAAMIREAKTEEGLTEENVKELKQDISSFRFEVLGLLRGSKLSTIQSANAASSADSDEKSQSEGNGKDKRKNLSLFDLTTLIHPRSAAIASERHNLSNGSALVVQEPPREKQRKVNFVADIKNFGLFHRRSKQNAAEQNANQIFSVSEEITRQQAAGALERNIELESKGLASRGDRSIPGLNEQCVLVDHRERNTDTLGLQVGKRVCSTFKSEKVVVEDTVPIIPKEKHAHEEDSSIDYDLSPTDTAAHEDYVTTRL
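Incubation: 45 min room-temperature Fluo4 loading, 110 s read / System: HEK293 cells stably co-expressing mouse TRPC4beta and mu-opioid receptor / Signal: Fluo4 fluorescence, kinetic / Control set: buffer (low) and maximal DAMGO (high) / Measure: integrated baseline-normalised fluorescence ratio, converted to per-well B score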
TRPC6 inh: inhibitors of mouse TRPC6 channel; Q61143; HEK293-TRPC6, membrane potential dye, ACh-evoked depolarization; stronger effect = lower value; B-score at 10 µM; actives 1.1% (n = 310,000); AID 2553;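 active means B-score under library mean minus 3 SD, initial fluorescence not abnormally high, positive integrated signal ratio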;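 further: B-score derived from integrated fluorescence ratio over the kinetic read; more negative B-score means stronger inhibition of depolarization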
TRPC4 potent: allosterically enhances the mouse TRPC4 cation channel; HEK293 TRPC4beta/mu-opioid, DAMGO EC20, Fluo-4 Ca2+ flux; stronger effect = higher value; B-score at 10 µM; actives 0.42% (n = 310,000);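 active means B-score of calcium response area above 5 SD of library B-scores, with initial fluorescence ratio within 5 SD of library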;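 further: B-score of integrated fluorescence ratio over time as area under calcium response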
TRPC4 block: blocks the mouse TRPC4 cation channel; Q9QUQ5; HEK293 TRPC4beta/mu-opioid, DAMGO-evoked Fluo4 calcium flux; stronger effect = lower value; B-score at 10 µM; actives 0.39% (n = 300,000); AID 2247;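 active means B-score over 3 SD under the library average, no early fluorescence shift, positive overall ratio signal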
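Material: HEK293 cells with stable TRPC4beta plus mu-opioid receptor expression; probe or stimulus: DAMGO in two steps, submaximal then maximal; technique: Fluo4 calcium fluorescence by kinetic imaging, 5 s 1 Hz baseline; measure: integrated fluorescence ratio relative to baseline, converted to per-well B score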
TRPC6 act: activators of mouse TRPC6 channel. HEK293-TRPC6 membrane potential dye fluorescence; stronger effect = higher value. B-score at 10 µM. actives 0.13% (n = 310,000);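 active means B-score of the integrated fluorescence ratio above library mean plus 3 SD, and starting fluorescence ratio within library mean plus 5 SD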;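 further: higher score means more depolarization so channel activation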
TRPC4 spec 2: second selectivity test of TRPC6 inhibitors: effect on mouse TRPC4. shares compounds with TRPC6 inh. HEK293 TRPC4/MOR, membrane potential dye fluorescence; channel activated by saturating DAMGO dose. inhibition, % at 10 µM. actives 42% (n = 920);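 active means compounds whose fluorescence signal differed from control wells by over 3 SD, either direction, in both duplicate plates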
TRPC4 spec: mouse TRPC4 off-target activity of TRPC6 inhibitors. shares compounds with TRPC6 inh. HEK293 TRPC4/mu-opioid, membrane potential fluorescence. activity change, negative = inhibition, % at 10 µM. actives 61% (n = 920);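 active means rise or fall in signal beyond 3 SD of buffer-only wells in both replicate plates, either sign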;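 further: integrated kinetic ratio of fluorescence range over baseline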
HEK293 MPD ctr 2-1: second counter-screen for TRPC6 inhibitors: parental HEK293 cells. shares compounds with TRPC6 inh. parental HEK293 membrane potential dye fluorescence; maximal acetylcholine challenge after compound addition. signal change vs control, % at 10 µM. actives 31% (n = 920);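 active means membrane potential signal moving either way by over 3 SD of the maximum-effect control, in both duplicate plates, meaning non-specific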
HEK293 MPD ctr-1: checks TRPC6 inhibitor effects in parental HEK293 cells. parental HEK293 membrane potential dye fluorescence. membrane potential signal change, % at 10 µM. actives 60% (n = 920). shares compounds with TRPC6 inh;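 active means membrane potential signal shifting up or down by more than 3 SD of buffer-only wells, on both duplicate plates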
HEK293 MPD ctr-2: checks TRPC6 modulator effects in parental HEK293 cells; shares compounds with TRPC6 inh; membrane potential dye fluorescence; membrane potential signal change, % at 10 µM; actives 51% (n = 2,400); AID 488924;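 active means membrane potential signal moves up or down beyond 5 SD from buffer-only wells, on both duplicate plates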
HEK293 MPD ctr 2-2: second counter-screen for TRPC6 modulators: effect in parental HEK293 cells; AID 488926; actives 14% (n = 2,400); shares compounds with TRPC6 inh; inhibition, % at 10 µM; membrane potential dye fluorescence; after compound, maximal acetylcholine stimulation;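 active means membrane potential signal drops by more than 5 SD from the mean control signal, in both duplicate plates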;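 further: plate controls were acetylcholine ECmax control wells for no effect and buffer only wells for full effect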
TRPC4 ctr mod: selectivity of TRPC6 modulators against mouse TRPC4 | shares compounds with TRPC6 inh | HEK293 TRPC4/mu-opioid, membrane potential fluorescence | percent change from control (negative = decrease, positive = increase), % at 10 µM | actives 69% (n = 2,400) | AID 488927;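 active means membrane potential signal moved up or down beyond 5 SD of buffer control wells, in both duplicate plates, actives on both sides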;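 further: plate controls were assay buffer wells for no effect and DAMGO maximal-effect wells for full effect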
TRPC4 ctr inh 2: second check of whether TRPC6 modulators also affect mouse TRPC4; actives 55% (n = 2,400); shares compounds with TRPC6 inh; inhibition, % at 10 µM; HEK293 TRPC4/mu-opioid, membrane potential dye fluorescence; stimulated with maximal-effect DAMGO; AID 488928;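 active means drop in membrane potential signal beyond 5 SD of the control wells in both duplicate plates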;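 further: TRPC4 counter screen for TRPC6 hits run under conditions tuned for TRPC6 not TRPC4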
TRPC6 block conf: confirmation of mouse TRPC6 inhibitors; shares compounds with TRPC6 inh; HEK293-TRPC6, membrane potential dye, ACh-evoked depolarization; inhibition, % at 10 µM; actives 43% (n = 3,300);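 active means fluorescence ratio falls more than 5 SD below the full-stimulation control mean, in both duplicate runs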;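 further: integrated fluorescence ratio of peak minus minimum over baseline after agonist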
TRPC6 act confirm: confirmation of mouse TRPC6 activators; shares compounds with TRPC6 inh; HEK293-TRPC6 membrane potential dye fluorescence, FDSS; activation, % at 10 µM; actives 11% (n = 2,800); AID 488961;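 active means ratio signal rise beyond 5 SD above unstimulated control wells' mean, seen in both duplicate runs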;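 further: plate controls were buffer EC0 wells for no effect and acetylcholine ECmax response for full effect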
* hit, by the source's call; i = inactive; . = not tested or not shown. Most compounds without a hit are left out; they make up all but 2.3% or so of the library.

SMILES	TRPC4 agonist	TRPC6 inh	TRPC4 potent	TRPC4 block	TRPC6 act	TRPC4 spec 2	TRPC4 spec	HEK293 MPD ctr 2-1	HEK293 MPD ctr-1	HEK293 MPD ctr-2	HEK293 MPD ctr 2-2	TRPC4 ctr mod	TRPC4 ctr inh 2	TRPC6 block conf	TRPC6 act confirm
COc1ccccc1CNCC(=O)Nc1ccc(C#N)cc1	i	i	i	i	i	.	.	.	.	.	.	.	.	.	.
CC1c2ccccc2SC(CCCN(C)C)c2ccccc21 (stereo unspecified)	i	i	i	i	i	.	.	.	.	.	.	.	.	.	.
COc1ccc(CCC(=O)N2CCN(c3ccc([N+](=O)[O-])cc3)CC2)cc1OC	i	i	i	i	i	.	.	.	.	.	.	.	.	.	.
CC(=O)N(C)c1nnc(-c2cnccn2)s1	i	-6.5*	i	i	i	.	.	.	.	-234%*	i	-32%*	i	i	i
Cc1ccc(S(=O)(=O)N2CCC(=O)N(CCOC(=O)Nc3ccccc3C)CC2)cc1	i	i	i	i	i	.	.	.	.	.	.	.	.	.	.
CCCCCCOC(=O)C(C#N)c1nc2ccccc2nc1N1CCN(CC)CC1 (stereo unspecified)	i	-5.3*	i	i	i	.	.	.	.	i	i	-29%*	70%*	i	i
Cc1cc(C)nc(NC2=NCC(=O)N2c2cc(Cl)cc(Cl)c2)n1	i	i	i	i	i	.	.	.	.	.	.	.	.	.	.
CN(CC#CC(O)(c1ccccc1)c1ccccc1)C(C)(C)C	i	-8.9*	i	i	i	i	6.1%*	-16%*	8.8%*	.	.	.	.	74%*	.
CCOC(=O)N1CCN(S(=O)(=O)c2ccc(C)c(C)c2)CC1	i	i	i	i	i	.	.	.	.	.	.	.	.	.	.
CCC(C)Nc1nc(-c2ccccn2)nc2ccccc12 (stereo unspecified)	i	-5.2*	i	i	i	.	.	.	.	-274%*	i	-40%*	53%*	i	i
Cc1ccc(C)c(N2CCN(C(=O)c3ccc(NS(=O)(=O)c4c(C)noc4C)cc3)CC2)c1	i	-6.5*	i	i	i	.	.	.	.	i	i	-15%*	50%*	74%*	i
Cc1ccnc2c1ccc1ccccc12	i	-6.5*	i	i	i	.	.	.	.	i	i	i	i	i	i
CC[n+]1c(/C=C/c2ccc(OC)c(OC)c2)ccc2ccccc21	i	-8.1*	i	i	i	.	.	.	.	-214%*	i	-52%*	40%*	i	i
O=C(COc1ccc(Cl)cc1)Nc1ccc2c(c1)C(=O)NC2=O	i	i	i	i	i	.	.	.	.	.	.	.	.	.	.
CCOc1ccc(Nc2cc(C)nc3ccc(C)cc23)cc1	i	-6.4*	i	i	i	.	.	.	.	-135%*	i	-29%*	58%*	50%*	i
O=C(NNc1ccc(C(F)(F)F)cc1[N+](=O)[O-])c1ccc(NS(=O)(=O)c2ccc(F)cc2)cc1	i	-5.4*	i	i	i	.	.	.	.	-112%*	i	-26%*	62%*	64%*	i
COc1ccc2cc(C(=O)N3CCCC(Nc4ccc(F)cc4)C3)n(C)c2c1 (stereo unspecified)	i	i	i	i	i	.	.	.	.	.	.	.	.	.	.
CCC(C)N(CCNC(=O)CC1Oc2ccccc2NC1=O)C1CCCCC1 (stereo unspecified)	i	-8*	i	i	i	i	19%*	i	11%*	.	.	.	.	60%*	.
Cc1ccc(CN2CC(C(=O)Nc3ncccc3C)CC2=O)cc1 (stereo unspecified)	i	i	i	i	i	.	.	.	.	.	.	.	.	.	.
O=C(Cn1cccn1)N1CCCC(N2CCN(c3ccccc3F)CC2)C1 (stereo unspecified)	i	i	i	i	i	.	.	.	.	.	.	.	.	.	.
CCN(CC)CCCNc1nc2cc(OC)c(OC)cc2c2nc(-c3cccnc3)nn12	i	-8*	i	i	i	65%*	-30%*	-68%*	-446%*	.	.	.	.	77%*	i
COC(=O)c1sc2nc(-c3ccccc3)nc(N3CCN(C)CC3)c2c1C	i	-5.4*	i	i	i	.	.	.	.	-122%*	i	-29%*	i	i	i
Cc1ccc(-c2nn(-c3cc(N4CCNCC4)ccc3[N+](=O)[O-])c(=O)c3ccccc23)cc1	i	-9.6*	i	i	i	51%*	-11%*	i	i	.	.	.	.	i	i
CCN(CC)CCn1c2c(c(SCC(=O)Nc3ccc(F)c(F)c3)nc1=O)CCC2	i	i	i	i	i	.	.	.	.	.	.	.	.	.	.
C=CCC1(N(C(C)=O)c2ccccc2C)CCCCC1	i	-9.4*	i	i	i	i	-0.4%*	i	0.5%*	.	.	.	.	i	i
CC(C)N(CC#CC(O)(c1ccccc1)c1ccccc1)CCO	i	i	i	i	i	.	.	.	.	.	.	.	.	.	.
Brc1ccccc1/C=N/Nc1ccc2ccccc2n1	i	-6.2*	i	i	i	.	.	.	.	i	i	i	56%*	i	i
CC(=O)N1c2ccc(S(=O)(=O)N3CCCC(C(=O)Nc4ccc(F)cc4)C3)cc2CC1C (stereo unspecified)	i	-5.1*	i	i	i	.	.	.	.	i	i	i	i	i	i
